Laboratory results: ChEMBL document CHEMBL1138203, “Structure-activity relationship analysis of the selective inhibition of transglutaminase 2 by dihydroisoxazoles” (J Med Chem, 2006)

Molecular target: T1, Protein-glutamine gamma-glutamyltransferase (Homo sapiens, UniProt P21980)
T1 sequence (P21980 whole entry): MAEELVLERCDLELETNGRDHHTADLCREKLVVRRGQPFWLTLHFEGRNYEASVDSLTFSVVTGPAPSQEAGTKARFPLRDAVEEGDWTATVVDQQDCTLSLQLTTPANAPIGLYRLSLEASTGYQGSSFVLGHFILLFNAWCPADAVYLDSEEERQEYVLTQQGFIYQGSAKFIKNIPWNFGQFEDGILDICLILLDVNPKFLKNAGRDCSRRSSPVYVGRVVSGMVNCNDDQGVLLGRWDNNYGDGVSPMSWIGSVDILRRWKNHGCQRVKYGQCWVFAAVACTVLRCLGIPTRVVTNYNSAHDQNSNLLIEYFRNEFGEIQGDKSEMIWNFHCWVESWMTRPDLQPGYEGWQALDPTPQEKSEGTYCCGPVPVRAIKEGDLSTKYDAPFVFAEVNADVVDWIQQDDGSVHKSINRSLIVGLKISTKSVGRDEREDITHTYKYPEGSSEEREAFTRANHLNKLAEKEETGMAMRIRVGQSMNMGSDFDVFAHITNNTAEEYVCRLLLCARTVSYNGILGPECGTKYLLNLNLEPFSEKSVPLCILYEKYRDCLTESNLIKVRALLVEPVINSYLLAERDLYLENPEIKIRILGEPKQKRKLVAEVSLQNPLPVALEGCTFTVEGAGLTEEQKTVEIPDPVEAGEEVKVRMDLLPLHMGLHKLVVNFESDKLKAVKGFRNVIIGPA
Assay: Inhibition of human recombinant TG2 expressed in Escherichia coli
How it was run: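 Enzyme purified to >90%. Inhibitor at 0.001–0.3 mM. Reaction started by adding TG2; NADH loss read at 340 nm. KI and kinh came from fitting progress curves to irreversible-inhibition equations.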

SMILES	Ki [µM]
O=C(N[C@@H](Cc1ccc(O)cc1)C(=O)NCC1CC(Br)=NO1)OCc1cnc2ccccc2c1 (some centres undefined)	41
O=C(NC(Cc1c[nH]c2ccc(F)cc12)C(=O)NCC1CC(Br)=NO1)OCc1ccccc1 (centres undefined)	19
O=C(N[C@@H](Cc1c[nH]c2ccc(F)cc12)C(=O)NC[C@@H]1CC(Br)=NO1)OCc1cnc2ccccc2c1	1.3
O=C(NC[C@@H]1CC(Br)=NO1)[C@@H]1CCCN1C(=O)OCc1cnc2ccccc2c1	11
O=C(NC(Cc1c[nH]c2cccc(F)c12)C(=O)NCC1CC(Br)=NO1)OCc1ccccc1 (centres undefined)	99
O=C(N[C@@H](Cc1ccc(O)cc1)C(=O)NC[C@@H]1CC(Br)=NO1)OCc1ccccc1	68
O=C(NC(Cc1c[nH]c2ccc(O)cc12)C(=O)NCC1CC(Br)=NO1)OCc1cnc2ccccc2c1 (centres undefined)	34
O=C(NC(Cc1c[nH]c2ncccc12)C(=O)NCC1CC(Br)=NO1)OCc1ccccc1 (centres undefined)	22

The next lines start with the values.

Ki [µM]	SMILES
51	COc1ccc2[nH]cc(CC(NC(=O)OCc3cnc4ccccc4c3)C(=O)NCC3CC(Br)=NO3)c2c1 (centres undefined)
18	O=C(NC(Cc1c[nH]c2cc(F)ccc12)C(=O)NCC1CC(Br)=NO1)OCc1ccccc1 (centres undefined)
30	O=C(N[C@@H](Cc1ccc(O)cc1)C(=O)NC[C@@H]1CC(Br)=NO1)OCc1cnc2ccccc2c1
18	O=C(NC(Cc1c[nH]c2ccc(F)cc12)C(=O)NCC1CC(Br)=NO1)OCc1cnc2ccccc2c1 (centres undefined)
4	O=C(N[C@@H](Cc1c[nH]c2ccc(F)cc12)C(=O)NCC1CC(Br)=NO1)OCc1cnc2ccccc2c1 (some centres undefined)
138	O=C(NCC1CC(Br)=NO1)C1Cc2ccccc2N1C(=O)OCc1ccccc1 (centres undefined)
